Results: ChEMBL document CHEMBL3525900, “Pharmacokinetics, distribution, and metabolism of [14C]sunitinib in rats, monkeys, and humans” (Drug Metab Dispos, 2012)

Experiments:
Rattus norvegicus = test: AUC (0 to infinity) as total radioactivity in female Sprague-Dawley rat plasma at 15 mg/kg, po administered as single dose by LC/MS/MS analysis; assay type: ADME, organism-based; set-up: time infinity, dose 15 mg/kg, dosed compound name [14C]Sunitinib, route oral; details: in vivo
Procedure, shortened: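 Single dose of [14C]sunitinib L-malate as free base, 50 µCi/kg. IV dose was 5 mg/kg by tail vein in 5 females. Oral dose was 15 mg/kg by gavage in 3 females and 3 males. Total radioactivity was by scintillation counting. […] Cmax was read from raw data, t½ by log-linear regression, AUC by linear trapezoidal rule.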

Cynomolgus monkey = test: Cmax as total radioactivity in male cynomolgus monkey plasma at 6 mg/kg, po administered as single dose by LC/MS/MS analysis; assay type: ADME, organism-based, Macaca fascicularis; set-up: dose 6 mg/kg, dosed compound name [14C]Sunitinib, route oral; details: in vivo
Procedure, shortened: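 Cynomolgus monkeys of both sexes received one oral gavage of [14C]sunitinib L-malate at 6 mg/kg (37 µCi/kg). Femoral-vein blood was taken into heparin from 0.5 to 336 h. Plasma was kept cold and protected from light, then stored at -80 °C. Total radioactivity was by scintillation counting and sunitinib by methanol-extraction LC-MS-MS. Cmax was from raw data, t½ from the log-linear terminal slope, AUC(0-∞) by linear trapezoidal rule.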

[1] = Drug concentration in male Lister Hooded pigmented rat pituitary gland assessed as radioactivity per gram of tissue at 20 mg/kg administered as single dose via gastric gavage measured after 72 hrs by autoradiographic analysis; assay type: ADME, organism-based; set-up: dose 20 mg/kg, dosed compound name [14C]Sunitinib; details: in vivo, po
[2] = Drug recovery in urine of female Sprague-Dawley rat at 5 mg/kg, iv administered as single dose during 0 to 72 hrs by liquid scintillation counting; assay type: ADME, organism-based; set-up: dose 5 mg/kg, dosed compound name [14C]Sunitinib, route intravenous; details: in vivo
Kidney [3] = test: Drug concentration in female albino rat kidney assessed as radioactivity per gram of tissue at 20 mg/kg administered as single dose via gastric gavage measured after 3 hrs by autoradiographic analysis; assay type: ADME, organism-based; set-up: dose 20 mg/kg, dosed compound name [14C]Sunitinib; details: in vivo, po
Procedure, shortened: (§1)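 Sprague Dawley albino rats, ca 7-8 weeks old, dosed once by gastric gavage with [14C]sunitinib L-malate (15 mg freebase/kg, 100 µCi/kg). One male and one female killed by CO2 at 3, 6, 24, 72 and 168 h. Carcasses frozen in solid CO2/hexane, embedded and cut into 30 µm sagittal sections, then freeze-dried. Radioactivity quantified by whole-body autoradiography against standards by regression, background subtracted.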

[4] = Drug concentration in female albino rat lymph node assessed as radioactivity per gram of tissue at 20 mg/kg administered as single dose via gastric gavage measured after 3 hrs by autoradiographic analysis; assay type: ADME, organism-based; set-up: dose 20 mg/kg, dosed compound name [14C]Sunitinib; details: in vivo, po; procedure, shortened: as §1
Lung = test: Drug concentration in male Lister Hooded pigmented rat lung assessed as radioactivity per gram of tissue at 20 mg/kg administered as single dose via gastric gavage measured after 24 hrs by autoradiographic analysis; assay type: ADME, organism-based; set-up: dose 20 mg/kg, dosed compound name [14C]Sunitinib; details: in vivo, po
[5] = Drug concentration in male albino rat uveal tract assessed as radioactivity per gram of tissue at 20 mg/kg administered as single dose via gastric gavage measured after 3 hrs by autoradiographic analysis; assay type: ADME, organism-based; set-up: dose 20 mg/kg, dosed compound name [14C]Sunitinib; details: in vivo, po
[6] = Drug concentration in male albino rat pituitary gland assessed as radioactivity per gram of tissue at 20 mg/kg administered as single dose via gastric gavage measured after 6 hrs by autoradiographic analysis; assay type: ADME, organism-based; set-up: dose 20 mg/kg, dosed compound name [14C]Sunitinib; details: in vivo, po
Spleen [7] = test: Drug concentration in female albino rat spleen assessed as radioactivity per gram of tissue at 20 mg/kg administered as single dose via gastric gavage measured after 6 hrs by autoradiographic analysis; assay type: ADME, organism-based; set-up: dose 20 mg/kg, dosed compound name [14C]Sunitinib; details: in vivo, po
Pancreas [8] = test: Drug concentration in male Lister Hooded pigmented rat pancreas assessed as radioactivity per gram of tissue at 20 mg/kg administered as single dose via gastric gavage measured after 168 hrs by autoradiographic analysis; assay type: ADME, organism-based; set-up: dose 20 mg/kg, dosed compound name [14C]Sunitinib; details: in vivo, po
Kidney [9] = test: Drug concentration in female albino rat kidney assessed as radioactivity per gram of tissue at 20 mg/kg administered as single dose via gastric gavage measured after 6 hrs by autoradiographic analysis; assay type: ADME, organism-based; set-up: dose 20 mg/kg, dosed compound name [14C]Sunitinib; details: in vivo, po; procedure, shortened: as §1
[10] = Drug concentration in male Lister Hooded pigmented rat testis assessed as radioactivity per gram of tissue at 20 mg/kg administered as single dose via gastric gavage measured after 72 hrs by autoradiographic analysis; assay type: ADME, organism-based; set-up: dose 20 mg/kg, dosed compound name [14C]Sunitinib; details: in vivo, po
Blood = test: Drug concentration in male Lister Hooded pigmented rat blood assessed as radioactivity per gram of tissue at 20 mg/kg administered as single dose via gastric gavage measured after 168 hrs by autoradiographic analysis; assay type: ADME, organism-based; set-up: dose 20 mg/kg, dosed compound name [14C]Sunitinib; details: in vivo, po
Heart = test: Drug concentration in male Lister Hooded pigmented rat heart assessed as radioactivity per gram of tissue at 20 mg/kg administered as single dose via gastric gavage measured after 168 hrs by autoradiographic analysis; assay type: ADME, organism-based; set-up: dose 20 mg/kg, dosed compound name [14C]Sunitinib; details: in vivo, po
Pancreas [11] = test: Drug concentration in male albino rat pancreas assessed as radioactivity per gram of tissue at 20 mg/kg administered as single dose via gastric gavage measured after 24 hrs by autoradiographic analysis; assay type: ADME, organism-based; set-up: dose 20 mg/kg, dosed compound name [14C]Sunitinib; details: in vivo, po
[12] = Drug concentration in male albino rat skeletal muscle assessed as radioactivity per gram of tissue at 20 mg/kg administered as single dose via gastric gavage measured after 24 hrs by autoradiographic analysis; assay type: ADME, organism-based; set-up: dose 20 mg/kg, dosed compound name [14C]Sunitinib; details: in vivo, po
Thymus = test: Drug concentration in male albino rat thymus assessed as radioactivity per gram of tissue at 20 mg/kg administered as single dose via gastric gavage measured after 24 hrs by autoradiographic analysis; assay type: ADME, organism-based; set-up: dose 20 mg/kg, dosed compound name [14C]Sunitinib; details: in vivo, po
[13] = Drug concentration in male albino rat pituitary gland assessed as radioactivity per gram of tissue at 20 mg/kg administered as single dose via gastric gavage measured after 72 hrs by autoradiographic analysis; assay type: ADME, organism-based; set-up: dose 20 mg/kg, dosed compound name [14C]Sunitinib; details: in vivo, po
Small intestine = test: Drug concentration in male albino rat small intestine assessed as radioactivity per gram of tissue at 20 mg/kg administered as single dose via gastric gavage measured after 72 hrs by autoradiographic analysis; assay type: ADME, organism-based; set-up: dose 20 mg/kg, dosed compound name [14C]Sunitinib; details: in vivo, po
Spleen [14] = test: Drug concentration in female albino rat spleen assessed as radioactivity per gram of tissue at 20 mg/kg administered as single dose via gastric gavage measured after 24 hrs by autoradiographic analysis; assay type: ADME, organism-based; set-up: dose 20 mg/kg, dosed compound name [14C]Sunitinib; details: in vivo, po
[15] = Drug concentration in female albino rat bone marrow assessed as radioactivity per gram of tissue at 20 mg/kg administered as single dose via gastric gavage measured after 72 hrs by autoradiographic analysis; assay type: ADME, organism-based; set-up: dose 20 mg/kg, dosed compound name [14C]Sunitinib; details: in vivo, po
Procedure, shortened: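 Sprague Dawley (albino) rats, ca 7-8 weeks old, received a single gastric-gavage dose of [14C]sunitinib L-malate at 20 mg/kg (15 mg freebase/kg, 100 µCi/kg). One animal per sex killed by CO2 at 3, 6, 24, 72 and 168 h, then frozen in CO2/hexane. 30 µm sagittal sections were cut and freeze-dried. Radioactivity per gram quantified by whole-body autoradiography using regression against standards. LOQ 0.04–0.06 µg freebase equiv/g.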

[16] = Drug concentration in male albino rat bone marrow assessed as radioactivity per gram of tissue at 20 mg/kg administered as single dose via gastric gavage measured after 24 hrs by autoradiographic analysis; assay type: ADME, organism-based; set-up: dose 20 mg/kg, dosed compound name [14C]Sunitinib; details: in vivo, po
Spleen [17] = test: Drug concentration in female albino rat spleen assessed as radioactivity per gram of tissue at 20 mg/kg administered as single dose via gastric gavage measured after 72 hrs by autoradiographic analysis; assay type: ADME, organism-based; set-up: dose 20 mg/kg, dosed compound name [14C]Sunitinib; details: in vivo, po
[18] = Drug concentration in female Lister Hooded pigmented rat eye assessed as radioactivity per gram of tissue at 20 mg/kg administered as single dose via gastric gavage measured after 168 hrs by autoradiographic analysis; assay type: ADME, organism-based; set-up: dose 20 mg/kg, dosed compound name [14C]Sunitinib; details: in vivo, po
Procedure, shortened: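 Lister Hooded (pigmented) rats, ca 7-8 weeks old, acclimated 7 days, given [14C]sunitinib L-malate by gastric gavage at 20 mg/kg (15 mg freebase/kg, 100 µCi/kg). One male and one female killed by CO2 at 24, 72, 168 and 336 h. Carcasses frozen in solid CO2/hexane and embedded in frozen cellulose. 30 µm sagittal cryosections were freeze-dried. Tissue radioactivity measured by quantitative whole-body autoradiography against calibration standards, with background subtracted.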

`CCN(CC)CCNC(=O)c1c(C)[nH]c(/[14CH]=C2\C(=O)Nc3ccc(F)cc32)c1C.O=C(O)C[C@H](O)C(=O)O` showed an AUC (Rattus norvegicus) of 69949 ng.Eq.hr/ml, a Cmax (Cynomolgus monkey) of 243 ngequiv/ml and a Radiolabel recovery [1] of 1.65 ugequiv. It also gave a Radiolabel recovery [2] of 9.1%, a Radiolabel recovery (Kidney [3]) of 16.11 ugequiv and a Radiolabel recovery [4] of 12.39 ugequiv. It also gave a Radiolabel recovery (Lung) of 1.55 ugequiv, a Radiolabel recovery [5] of 2.63 ugequiv and a Radiolabel recovery [6] of 22.94 ugequiv. The Radiolabel recovery (Spleen [7]) was 27.96 ugequiv, the Radiolabel recovery (Pancreas [8]) was 0.06 ugequiv and the Radiolabel recovery (Kidney [9]) was 16.48 ugequiv. The Radiolabel recovery [10] was 0.87 ugequiv, the Radiolabel recovery (Blood) was 0.06 ugequiv and the Radiolabel recovery (Heart) was 0.06 ugequiv. The Radiolabel recovery (Pancreas [11]) was 1.68 ugequiv, the Radiolabel recovery [12] was 0.16 ugequiv and the Radiolabel recovery (Thymus) was 0.58 ugequiv. It also gave a Radiolabel recovery [13] of 2.7 ugequiv, a Radiolabel recovery (Small intestine) of 0.15 ugequiv and a Radiolabel recovery (Spleen [14]) of 4.42 ugequiv. It also gave a Radiolabel recovery [15] of 0.1 ugequiv, a Radiolabel recovery [16] of 0.38 ugequiv and a Radiolabel recovery (Spleen [17]) of 0.27 ugequiv. It also gave a Radiolabel recovery [18] of 73.04 ugequiv.
